# Assay outcomes from PubChem BioAssay.
# Rows were chosen to be rich in hits. Some 2% of all compounds tested hit in one or more screens of this group.
# STAT1 blocker: STAT1 signaling inhibitors, primary screen, cell-based, HTS, luciferase reporter | NIH 3T3 STAT1-luciferase reporter, IFN-gamma, luminescence | inhibition, % at 5.5 µM | 200,000 tested, 0.35% active | AID 920, 2007;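 active = inhibition above a set limit, the mean inhibition across all tested compounds plus 3 SD, cut at about 34% in these data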
# STAT3 act: IL-6 driven STAT3 reporter potentiators, primary screen, U3A cells, luciferase, luminescence, MLSCN library | IL-6 STAT3-luciferase reporter; 100% = signal with IL-6 EC80 alone | AID 871, 2007 | 190,000 tested, 0.91% active | activation (% of control), % at 5.6 µM;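 active = activation above the screen-wide mean of compound activation plus 3 SD, cut at about 130% in these data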
#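 Material: human U3A cells carrying STAT3-luciferase construct. Measured by: reporter luminescence signal. Timing: compound 1 h, then IL-6 6 h at 37 °C.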
# STAT3 inh: IL-6 driven STAT3 reporter inhibitors, primary screen, U3A cells, luciferase, luminescence, MLSCN library; IL-6 STAT3-luciferase reporter; host cell line lacks STAT1; inhibition, % at 5.5 µM; 190,000 tested, 0.89% active;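 active = inhibition above the mean inhibition across all screened compounds plus 3 SD, cut at about 44% in these data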
# HSP90 refold inh: HSP90 inhibitors, primary screen, cell lysate, luminescence; 290,000 tested, 0.91% active; inhibition, % at 5.6 µM; AID 1789, 2009; Heat shock protein HSP 90 (rabbit reticulocyte lysate; luciferase refolding); Rabbit reticulocyte lysate, luciferase refolding luminescence, 3 h;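 active = inhibition above the screen-wide mean plus 3 SD, computed separately per campaign, cut at about 16% in these data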;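 also: inhibitors lower the luminescence because luciferase stays unfolded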
# HSP90 confirm: HSP90 inhibitors, confirmation, cell lysate, luminescence; shares compounds with HSP90 refold inh; rabbit reticulocyte lysate, luciferase refolding luminescence, 3 h; inhibition, % at 5.9 µM; 2,300 tested, 64% active; AID 1846, 2009; in the data active = inhibition above about 18%
# luciferase ctr: firefly luciferase inhibitors, HSP90 counter-screen, confirmation, artefact control for HSP90 inhibitor project, biochemical, luminescence, triplicate | 2,300 tested, 48% active | inhibition, % at 5.9 µM | shares compounds with HSP90 refold inh | purified native firefly luciferase;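 active = inhibition above the mean inhibition of all tested sample wells plus 3 SD, cut at about 10% in these data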
# Target sequence (P08659 whole entry, looked up): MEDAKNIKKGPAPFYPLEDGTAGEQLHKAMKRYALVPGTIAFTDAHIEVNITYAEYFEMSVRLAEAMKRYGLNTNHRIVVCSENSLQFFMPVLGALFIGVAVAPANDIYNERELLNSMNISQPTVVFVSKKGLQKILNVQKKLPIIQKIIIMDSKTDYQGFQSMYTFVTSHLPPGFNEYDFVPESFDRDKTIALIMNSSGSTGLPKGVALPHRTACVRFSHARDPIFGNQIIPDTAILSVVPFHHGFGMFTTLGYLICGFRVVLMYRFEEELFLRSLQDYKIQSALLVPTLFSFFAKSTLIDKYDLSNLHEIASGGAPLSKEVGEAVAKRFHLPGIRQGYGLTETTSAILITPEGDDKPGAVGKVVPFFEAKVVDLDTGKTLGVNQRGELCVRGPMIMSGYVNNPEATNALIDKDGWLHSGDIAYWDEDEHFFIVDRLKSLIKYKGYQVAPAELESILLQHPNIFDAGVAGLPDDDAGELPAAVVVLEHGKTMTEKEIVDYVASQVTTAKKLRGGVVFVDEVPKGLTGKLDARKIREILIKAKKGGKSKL
# A number is an active result; i = inactive; nt = not tested or not shown.
SMILES,STAT1 blocker,STAT3 act,STAT3 inh,HSP90 refold inh,HSP90 confirm,luciferase ctr
Cc1ccc(C(=O)Nc2ccccc2N2CCCCC2)cc1[N+](=O)[O-],i,i,i,i,nt,nt
CCOc1ccccc1Nc1nc(-c2sc(NC(=O)c3cccc(Cl)c3)nc2C)cs1,i,i,i,73,33,i
COc1cccc(-c2nc(CS(=O)(=O)CC(=O)NCCCN3CCOCC3)c(C)o2)c1,nt,nt,nt,i,nt,nt
O=C(CSc1nc(-c2ccccc2)nc2ccccc12)Nc1nccs1,i,i,i,22,i,i
O=C(Nc1nc2ccccc2[nH]1)c1ccccc1OC(F)F,nt,nt,nt,30,55,45
CC(O)CN1CCN(C(=O)CN2C(=O)NC(c3ccccc3)(c3ccccc3)C2=O)CC1 (configuration not stated),nt,nt,nt,i,nt,nt
CCOC(=O)N1CCN(C(=O)c2ccc(NC(C)=O)cc2)CC1,i,i,i,i,nt,nt
O=C(CSc1nnc2ccc(-c3ccncc3)nn12)c1cccs1,i,i,i,66,i,i
O=C(CCNC(=O)C1CCN(S(=O)(=O)c2ccc(F)cc2)CC1)NCc1cccnc1,nt,nt,nt,i,nt,nt
COc1ccc(C(CNCC(O)COc2c(C)ccc(C)c2C)N(C)C)cc1 (configuration not stated),nt,nt,nt,i,nt,nt
O=c1c2c([nH]c3ccccc13)CCC2,nt,nt,nt,20,i,i
O=C(Nc1ccc(CN2CCOCC2)cc1)c1ccc(Cl)cc1,nt,nt,nt,i,nt,nt
CCOC(=O)N1CCN(C(=S)NC(=O)c2ccc(Br)cc2)CC1,i,i,i,i,nt,nt
CC(C)(C)c1ccc(-c2nc3cc(N)ccc3o2)cc1,nt,nt,nt,31,42,45
Cc1c[n+](CC(=O)c2ccccc2)c(C)cn1,nt,nt,nt,i,nt,nt
CCOc1ccc(-c2nnc(NC(=O)C3CCCC3)o2)cc1,nt,nt,nt,i,nt,nt
Cc1nc(NC(=O)c2ccccc2)sc1-c1csc(Nc2cccc(F)c2)n1,i,i,i,37,28,i
N/C(=N\OC(=O)c1ccccc1Cl)c1cccnc1,i,i,i,i,nt,nt
Cc1ccnc(SC2CC(=O)N(c3ccc(C(C)C)cc3)C2=O)n1 (configuration not stated),nt,nt,nt,32,i,i
COc1ccc(NC2=C(C(C)=O)C(c3ccc(OC)cc3)C(C(C)=O)C(C)(O)C2)cc1 (configuration not stated),i,i,i,31,i,i
Cc1ccc2oc(-c3cccc(N)c3)nc2c1,i,i,i,33,43,38
CCN(Cc1ccccc1)S(=O)(=O)c1cc2[nH]c(=O)c(=O)[nH]c2cc1C,nt,nt,nt,i,nt,nt
NNC(=O)CNC(c1ccccc1)c1cc(Br)ccc1N (configuration not stated),nt,nt,nt,58,i,i
CN1C(=O)C2(C(C#N)=C(N)N(c3ccc(Cl)cc3)C3=C2C(=O)CC(C)(C)C3)c2ccccc21 (configuration not stated),i,i,i,37,i,i
COc1ccc(C(=O)c2coc3ccc(O)c(CN(C)C)c23)cc1,i,i,i,35,i,i
SMILES,STAT1 blocker,STAT3 act,STAT3 inh,HSP90 refold inh,HSP90 confirm,luciferase ctr
COc1ccccc1Nc1nc(-c2sc(NC(=O)c3ccccc3)nc2C)cs1,i,i,i,47,24,i
Cc1ccc(C(=O)N2CC(=O)Nc3ccc(F)cc3C2c2ccccc2)cc1[N+](=O)[O-] (configuration not stated),i,i,i,i,nt,nt
O=C(Nc1nc(-c2ccc3c(c2)OCCO3)cs1)c1ccco1,nt,nt,nt,18,20,9.9
CCC(=O)N1CCc2cc(S(=O)(=O)CCC(=O)NCc3ccco3)ccc21,i,i,i,23,i,i
CCOc1cc(/C=N/Nc2ccc(C(=O)O)cc2)ccc1OC(=O)c1ccccc1C,nt,nt,nt,i,nt,nt
Cc1cc(Nc2ccccc2)nc(NCc2ccccc2)n1,i,i,i,i,nt,nt
Cc1cc(C)cc(C(=O)Nc2nc3ccccc3[nH]2)c1,nt,nt,nt,i,nt,nt
N/C(=N\OC(=O)/C=C/c1ccccc1)c1ccccn1,i,i,i,19,i,73
Cc1nnc(SCc2cnc(-c3ccc(C(C)C)cc3)s2)n1C,37,i,65,38,50,41
COc1ccc(-n2c(-c3ccccc3)nnc2-c2ccc(Cl)cc2)cc1,i,i,i,i,nt,nt
c1cc2c(cc1Nc1nc(-c3ccc4c(c3)OCO4)cs1)OCCO2,i,i,i,37,23,i
CCCCNC1=CC(=O)C(=O)c2ccccc21,i,i,i,24,19,i
Cc1cc(C(=O)COC(=O)c2ccccc2O)c(C)n1Cc1cccs1,75,i,104,82,86,84
Cn1cc(C(=O)Nc2ccc(F)c(Cl)c2)cn1,i,i,i,i,nt,nt
Cc1[nH][nH]c(=O)c1C(c1ccc(-c2ccc(Cl)c(Cl)c2)o1)c1c(C)[nH][nH]c1=O,i,i,i,18,i,i
COc1ccc(N(C(=O)Cc2cccs2)C(C(=O)NC2CCCC2)c2ccncc2)cc1OC (configuration not stated),nt,nt,nt,i,nt,nt
CC(C(=O)Nc1ccccn1)(c1ccccc1)c1ccccc1,nt,nt,nt,i,nt,nt
[O-]/[N+](=C\c1ccncc1)c1ccc(Br)cc1,i,i,i,31,97,i
COc1cccc(Nc2nc(-c3sc(NC(=O)c4ccco4)nc3C)cs2)c1,i,i,i,i,nt,nt
CCCCCC(=O)Nc1nc(C)c(-c2csc(Nc3ccccc3OCC)n2)s1,i,i,i,i,nt,nt
O=C(O)c1ccc(N=Nc2c(O)ccc3ncccc23)cc1,nt,nt,nt,54,54,20
Cc1ccc(C(=O)Nc2ccc3ncccc3c2)cc1,nt,nt,nt,50,71,58
COc1ccc(NC(=O)c2cccnc2)cc1,nt,nt,nt,23,i,i
Cc1cc(C(=O)Cn2nc(C(=O)O)c3ccccc3c2=O)c(C)n1CC(F)(F)F,i,i,i,26,45,i
CCc1ccc(/C=C2\SC(=S)N(CCCC(=O)Nc3ccccn3)C2=O)cc1,i,i,i,28,32,i
SMILES,STAT1 blocker,STAT3 act,STAT3 inh,HSP90 refold inh,HSP90 confirm,luciferase ctr
CCCCn1c(N)c(N(CCC(C)C)C(=O)COC(=O)c2ccco2)c(=O)[nH]c1=O,i,i,i,i,nt,nt
Cc1cc(N2CCCC2)ccc1NC(=O)COc1cccc(C(F)(F)F)c1,nt,nt,nt,i,nt,nt
CC(C)C(=O)Nc1ccc2nn(-c3ccc(F)cc3)nc2c1,nt,nt,nt,25,28,20
CCCc1cc(=O)oc2cc(C)cc(OC(C)C(=O)NCc3ccncc3)c12 (configuration not stated),nt,nt,nt,i,nt,nt
O=C(Nc1nc2ccccc2[nH]1)c1ccccc1F,78,i,101,84,95,88
CCNS(=O)(=O)c1ccc2nc(NC(=O)c3cccnc3)sc2c1,i,i,i,29,i,i
CCCCNC(=O)c1ccccc1SCc1c(C)noc1C,nt,nt,nt,i,nt,nt
CC(Sc1nc(N)cc(=O)[nH]1)C(=O)Nc1nc2c(s1)CCCC2 (configuration not stated),nt,nt,nt,i,nt,nt
